The values that follow come from ChEMBL document CHEMBL6153131, “Rational Design and Optimization of a Potent IDO1 Proteolysis Targeting Chimera (PROTAC)” (J Med Chem, 2025).

Data set [1] concerns the target T1, Protein cereblon/Indoleamine 2,3-dioxygenase 1 (Homo sapiens, UniProt P14902+Q96SW2). Nature of the data set: PROTAC activity at CRBN/IDO1 in human GBM43 cell assessed as induction of IDO1 degradation at 3 uM pretreated with IFN-gamma for 24 hrs followed by compound addition and measured after 24 hrs by Western blotting analysis (reference value: 100%). It counts as cell-based. In short, it runs like this: (§1)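 GBM43 patient-derived cells given an extended dose range of PROTAC for 24 h. Protein analysed by Western blot for IDO1, and IFNγ-induced IDO1 normalised to untreated samples. n = 3 independent experiments; data as mean ± SEM.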
Target sequence in this assay (P14902 whole entry, looked up): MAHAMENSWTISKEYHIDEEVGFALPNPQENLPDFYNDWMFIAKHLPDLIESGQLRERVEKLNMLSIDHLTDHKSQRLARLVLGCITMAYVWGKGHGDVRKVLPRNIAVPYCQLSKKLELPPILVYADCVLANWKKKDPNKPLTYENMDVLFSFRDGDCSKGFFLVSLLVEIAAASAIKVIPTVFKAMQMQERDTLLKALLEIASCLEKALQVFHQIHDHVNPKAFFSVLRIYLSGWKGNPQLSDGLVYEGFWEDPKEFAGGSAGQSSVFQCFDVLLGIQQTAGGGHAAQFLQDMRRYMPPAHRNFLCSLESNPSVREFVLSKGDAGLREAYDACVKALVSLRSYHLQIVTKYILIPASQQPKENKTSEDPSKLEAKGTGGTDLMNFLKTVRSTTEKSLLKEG
Target sequence in this assay (Q96SW2 whole entry, looked up): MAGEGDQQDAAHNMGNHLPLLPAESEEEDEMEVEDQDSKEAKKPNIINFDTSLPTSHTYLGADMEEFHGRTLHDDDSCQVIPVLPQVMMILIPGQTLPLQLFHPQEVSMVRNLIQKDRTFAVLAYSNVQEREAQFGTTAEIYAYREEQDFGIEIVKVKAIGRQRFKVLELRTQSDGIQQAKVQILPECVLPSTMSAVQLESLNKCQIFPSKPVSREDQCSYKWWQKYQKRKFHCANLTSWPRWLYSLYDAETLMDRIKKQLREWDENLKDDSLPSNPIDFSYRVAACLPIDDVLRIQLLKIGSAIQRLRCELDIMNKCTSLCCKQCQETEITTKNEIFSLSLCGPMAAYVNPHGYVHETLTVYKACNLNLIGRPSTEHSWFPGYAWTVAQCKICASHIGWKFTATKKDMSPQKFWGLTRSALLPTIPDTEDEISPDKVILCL
(In western blotting, separated proteins are transferred to a membrane and probed.)

For data set [2], the system named is Kelly. Nature of the data set: Downregulation of CDK8 protein level in human Kelly cells at 1 uM incubated for 24 hrs by proteomics analysis. The data set is classed as functional, cell-based.
Data set [3] addresses T1, Protein cereblon/Indoleamine 2,3-dioxygenase 1. Description: PROTAC activity at CRBN/IDO1 in human GBM43 cell assessed as induction of IDO1 degradation at 0.003 uM pretreated with IFN-gamma for 24 hrs followed by compound addition and measured after 24 hrs by Western blotting analysis (reference value: 100%). It counts as cell-based. The procedure, abridged: as §1
Target sequence in this assay (P14902 whole entry, looked up): as the sequence (P14902 whole entry, looked up) above
Target sequence in this assay (Q96SW2 whole entry, looked up): as the sequence (Q96SW2 whole entry, looked up) above
Data set [4] has the same target. Description: PROTAC activity at CRBN/IDO1 in human U87 cells assessed as induction of IDO1 degradation by measuring remaining activity at 50 nM pretreated with IFN-gamma for 24 hrs followed by compound addition and measured after 24 hrs by Western blotting analysis (reference value: 100%). The data set is classed as cell-based.
Target sequence in this assay (P14902 whole entry, looked up): as the sequence (P14902 whole entry, looked up) above
Target sequence in this assay (Q96SW2 whole entry, looked up): as the sequence (Q96SW2 whole entry, looked up) above
Data set [5] shares this target. Description: PROTAC activity at CRBN/IDO1 in human U87 cells assessed as induction of IDO1 degradation at 100 nM pretreated with IFN-gamma for 24 hrs followed by compound addition and measured after 24 hrs in presence of NU223618 by Western blotting analysis. It counts as cell-based.
Target sequence in this assay (P14902 whole entry, looked up): as the sequence (P14902 whole entry, looked up) above
Target sequence in this assay (Q96SW2 whole entry, looked up): as the sequence (Q96SW2 whole entry, looked up) above
Data set [6] deals with U-87MG ATCC. Nature of the data set: Inhibition of kynurenine production in human U87 cells overexpressing GFP-fused IDO1 cells pretreated with IFN-gamma for 24 hrs followed by compound addition and measured after 24 hrs by Ehrlich's reagent based analysis. The data set is classed as functional, cell-based. The following applies: dose 50-100 nM.
Data set [7] has as its target T1, Protein cereblon/Indoleamine 2,3-dioxygenase 1. Nature of the data set: PROTAC activity at CRBN/IDO1 in human U87 cells assessed as induction of IDO1 degradation by measuring remaining activity at 0.01 uM pretreated with IFN-gamma for 24 hrs followed by compound addition and measured after 24 hrs by Western blotting analysis (reference value: 100%). The data set is classed as cell-based. In short, it runs like this:
(§2)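 U87 cells given an extended dose range of PROTAC for 24 h, then Western blot for IDO1. IFNγ-induced IDO1 levels normalised to untreated samples. n = 3 independent experiments; mean ± SEM.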
Target sequence in this assay (P14902 whole entry, looked up): as the sequence (P14902 whole entry, looked up) above
Target sequence in this assay (Q96SW2 whole entry, looked up): as the sequence (Q96SW2 whole entry, looked up) above

For data set [8] the target is unchanged. Description: PROTAC activity at CRBN/IDO1 in human U87 cells assessed as induction of IDO1 degradation by measuring remaining activity at 100 nM pretreated with IFN-gamma for 24 hrs followed by compound addition and measured after 2 hrs by Western blotting analysis (reference value: 100%). It counts as cell-based. In short, it runs like this:
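U87 cells under single continuous PROTAC treatment (50 and 100 nM), sampled at multiple time points up to 72 h. IDO1 assessed by Western blot.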
Target sequence in this assay (P14902 whole entry, looked up): as the sequence (P14902 whole entry, looked up) above
Target sequence in this assay (Q96SW2 whole entry, looked up): as the sequence (Q96SW2 whole entry, looked up) above

Data set [9] has the same target. Description: PROTAC activity at CRBN/IDO1 in human GBM43 cell assessed as induction of IDO1 degradation at 10 uM pretreated with IFN-gamma for 24 hrs followed by compound addition and measured after 24 hrs by Western blotting analysis (reference value: 100%). It counts as cell-based. In short, it runs like this:
as §1

For data set [10] the target is unchanged. Nature of the data set: PROTAC activity at CRBN/IDO1 in human U87 cells assessed as induction of IDO1 degradation by measuring remaining activity at 0.001 uM pretreated with IFN-gamma for 24 hrs followed by compound addition and measured after 24 hrs by Western blotting analysis (reference value: 100%). The data set is classed as cell-based. In short, it runs like this: as §2

The target is the same in data set [11]. Nature of the data set: PROTAC activity at CRBN/IDO1 in human GBM43 cell assessed as induction of IDO1 degradation at 0.01 uM pretreated with IFN-gamma for 24 hrs followed by compound addition and measured after 24 hrs by Western blotting analysis (reference value: 100%). The data set is classed as cell-based. In short, it runs like this:
as §1

Data set [12] has the same target. Nature of the data set: PROTAC activity at CRBN/IDO1 in human U87 cells assessed as induction of IDO1 degradation by measuring remaining activity at 1 uM pretreated with IFN-gamma for 24 hrs followed by compound addition and measured after 24 hrs by Western blotting analysis (reference value: 100%). It counts as cell-based. In short, it runs like this:
as §2

For data set [13], the target named is Indoleamine 2,3-dioxygenase 1 (Homo sapiens) (UniProt P14902). Description: Binding affinity to 6His-tagged recombinant IDO1 (unknown origin) assessed as binary complex formation by measuring half life by Biolayer Interferometry assay. (In general: Biolayer interferometry detects binding as a change in optical thickness at a sensor tip.)
Data set [14] addresses T1, Protein cereblon/Indoleamine 2,3-dioxygenase 1. Description: PROTAC activity at CRBN/IDO1 in human U87 cells assessed as induction of IDO1 degradation at 100 nM at 1 uM pretreated with IFN-gamma for 24 hrs followed by compound addition and measured after 24 hrs in presence of pomalidomide by Western blotting analysis. It counts as cell-based.
The next data set relates to MDA-MB-231. Description: Inhibition of kynurenine production in human MDA-MB-231 cells pretreated with IFN-gamma for 24 hrs followed by compound addition and measured after 24 hrs by Ehrlich's reagent based analysis. The data set is classed as functional, cell-based. The following applies: dose 50-100 nM.
Data set [15] concerns U-87MG ATCC. Description: Inhibition of kynurenine production in human U87 cells […] and measured after 24 hrs by Ehrlich's reagent based analysis. The following applies: dose 0.001-10 µM. It counts as functional, cell-based. In short, it runs like this: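 U87 cells plated, then 24 h later given compound with 50 ng/mL IFN-γ for a total of 24 h. Supernatant kynurenine measured with Ehrlich's reagent; cells without IFN-γ as control; mean ± SEM, Tukey's test.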

Data set [16] deals with Kelly. Description: Downregulation of ADO protein level in human Kelly cells at 1 uM incubated for 24 hrs by proteomics analysis. The data set is classed as functional, cell-based.
A short description of data set [17]: Half life in female C57BL/6J mouse plasma at 50 mg/kg, ip by LC-MS/MS analysis. It counts as ADME, organism-based.
For data set [18], the target named is T1, Protein cereblon/Indoleamine 2,3-dioxygenase 1. Nature of the data set: PROTAC activity at CRBN/IDO1 in human U87 cells assessed as induction of IDO1 degradation by measuring remaining activity at 0.1 uM pretreated with IFN-gamma for 24 hrs followed by compound addition and measured after 24 hrs by Western blotting analysis (reference value: 100%). The data set is classed as cell-based. The procedure, abridged:
as §2

Data set [19] shares this target. Nature of the data set: PROTAC activity at CRBN/N-terminal HiBiT-tagged IDO1 (unknown origin) transfected in human U87 cells assessed as induction of IDO1 degradation by measuring maximum efficacy pretreated with IFN-gamma for 24 hrs followed by compound addition and measured after 24 hrs by Nano-Glo HiBiT assay relative to control. The data set is classed as cell-based. In short, it runs like this: (§3)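 U87 cells carrying HiBiT knocked in by CRISPR/Cas9 at the IDO1 N-terminus, treated for 24 h. Degradation read as loss of luminescence. DC50 fitted from the lowest concentration up to maximal degradation, excluding hook-effect points; triplicate mean ± SD.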

Data set [20] shares this target. Description: PROTAC activity at CRBN/N-terminal HiBiT-tagged IDO1 (unknown origin) transfected in human U87 cells assessed as induction of IDO1 degradation pretreated with IFN-gamma for 24 hrs followed by compound addition and measured after 24 hrs by Nano-Glo HiBiT assay. The data set is classed as cell-based. In short, it runs like this: as §3
Target sequence in this assay (P14902 whole entry): as the sequence (P14902 whole entry, looked up) above
Target sequence in this assay (Q96SW2 whole entry): as the sequence (Q96SW2 whole entry, looked up) above
Data set [21] shares this target. Nature of the data set: PROTAC activity at CRBN/IDO1 in human SW1990 cells assessed as induction of IDO1 degradation pretreated with IFN-gamma for 24 hrs followed by compound addition and measured after 24 hrs by Western blotting analysis. It counts as cell-based. The following applies: dose 50-100 nM. In short, it runs like this: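 Cells had IDO1 induced with IFNγ, then were treated at the indicated concentrations for 24 h. Lines: PDX-6 and PDX-38 adult GBM PDX cells, U87 overexpressing GFP-fused IDO1, PC-3, KNS42, MDA-MB-231, SW-1990 and SKOV-3. Lysates probed for IDO1 and GAPDH by Western blot; representative of 3 separate replicates.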

The source made the active and inactive calls. The rule behind the calls is not given here.

Chain of Indoleamine 2,3-dioxygenase 1 (Homo sapiens) (P14902 whole entry, looked up): as the sequence (P14902 whole entry, looked up) above

The term half-life denotes the time in which the quantity being followed falls by half. Read a high half-life as slow decline. Broadly, the Emax is the size of the effect at its maximum, as opposed to the concentration needed. By DC50 is commonly meant the concentration giving 50% degradation. In the case of `C[C@@H](C(=O)Nc1cccc(OC2CCN(C(=O)CN3CCC(N4CCN(c5ccc6c(c5)C(=O)N(C5CCC(=O)NC5=O)C6=O)CC4)CC3)CC2)c1)[C@H]1CC[C@@H](c2ccnc3ccc(F)cc32)CC1` (some centres not stated), the Activity in [1] was 77%; in data set [3], 75%; in data set [4], 28%; in [7], 48%; in [8], 86%; in [9], 87%. Moreover, the Activity in data set [10] was 83%; in data set [11], 61%; in data set [12], 35%; in [18] it was 12%; in data set [21] it was “Dose-dependent-effect”. Moreover, the outcome in the data set on Kelly [2] and in the data set with Kelly [16] was Active. For the same molecule, the result in [5] and in data set [14] was inactive. For the same molecule, the inhibition entry in the data set on U-87MG ATCC [6], in the data set on MDA-MB-231 and in the data set with U-87MG ATCC [15] was “Dose-dependent-effect” each time. Also, in [13], the T1/2 amounted to 38.6 s. The molecule further had a half-life in data set [17] of 5.7 h. The Emax in data set [19] was found to be 63%. Also, the 50% degradation concentration (DC50) in data set [20] was 4.5 nM.
